Source: PubChem BioAssay (several laboratories)
ZTA counter – counter-screen for EBNA-1 inhibitors: inhibitors of Epstein-Barr virus ZTA. 320,000 compounds, 0.15% hits. ZTA-DNA binding, fluorescence polarization. AID 2234. inhibition, % at 11 µM; in the data active means inhibition above about 33%
CSN inh – CSN deneddylation inhibition | Purified CSN, SCF-Nedd8-OG deneddylation, fluorescence polarization | inhibition, % at 12.5 µM | 360,000 compounds, 0.38% hits | AID 651999;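 active means pattern-corrected inhibition above about 35%, with an unprinted fluorescence ratio check between 0.5 and 1.5, limit read from the data, passing the limit was not always enough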;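 further: 0% = enzyme with substrate and 100% = substrate without enzyme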
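Test system: Human Csn5 produced in HEK293T cells | Compound: 12.5 µM single point | Times: 90 min, room temperature | Signal: Fluorescence polarization readout | Read-out basis: % inhibition of substrate cleavage by Csn5 | Controls: no-enzyme wells high, enzyme-with-substrate wells low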
EBNA-1 inh – blocks EBNA-1 binding to DNA | inhibition, % at 14.8 µM | EBNA-1 DNA binding, fluorescence polarization | 300,000 compounds, 0.34% hits; in the data active means inhibition above about 28%
A1 inh – inhibitors of the anti-apoptotic protein A1, read as caspase activation. 330,000 compounds, 0.066% hits. caspase activation, % (no concentration beside the values). AID 2462. MEF A1-2A-BIM cells, Caspase-Glo 3/7 luminescence, 3 h; percent of clofoctol response, vehicle zero;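 active means over half of replicate activation scores above 10%, or exactly half above 10 with the replicate mean above 10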
HNF4A DNA FP – change in binding of human HNF4 alpha to DNA; P41235; activity change, % at 10 µM; HNF4a-FITC DNA binding, fluorescence polarization, 1 h; 360,000 compounds, 0.3% hits; in the data active means activity change above about 30%, passing the limit was not always enough
Target sequence (P41235 whole entry, looked up): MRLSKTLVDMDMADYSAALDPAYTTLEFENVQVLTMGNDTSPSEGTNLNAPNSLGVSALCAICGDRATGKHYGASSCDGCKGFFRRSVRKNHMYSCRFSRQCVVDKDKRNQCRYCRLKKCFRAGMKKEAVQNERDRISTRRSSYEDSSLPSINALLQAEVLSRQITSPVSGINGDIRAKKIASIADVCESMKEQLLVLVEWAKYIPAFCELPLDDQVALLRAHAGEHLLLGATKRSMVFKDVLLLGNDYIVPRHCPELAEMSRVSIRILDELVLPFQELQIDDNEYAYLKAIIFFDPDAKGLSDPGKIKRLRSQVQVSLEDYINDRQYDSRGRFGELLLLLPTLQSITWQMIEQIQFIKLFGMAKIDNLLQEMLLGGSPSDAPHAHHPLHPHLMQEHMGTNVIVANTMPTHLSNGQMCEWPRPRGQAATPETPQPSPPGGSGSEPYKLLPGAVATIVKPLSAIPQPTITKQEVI
LANA-H2B inh – blocks KSHV LANA binding to histone H2A/H2B. cell-free LANA-H2A/H2B peptide, fluorescence polarization. 320,000 compounds, 0.6% hits. inhibition, % (concentration not given with the values). Q9QR71; in the data active means inhibition mostly above about 10%, no sharp cut-off; inactive means mostly below about 6.7%
CSN5 deneddyl – validation of inhibitors of human CSN-mediated cullin deneddylation. shares compounds with CSN inh. Csn5 deneddylation of SCF-Nedd8OG, fluorescence polarization, 90 min. inhibition, % at 16.6 µM. 540 compounds, 62% hits. AID 720654; in the data active means inhibition above about 50%;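 further: 0% = DMSO with enzyme and 100% = no enzyme wells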
MMP2 cntr CSN – counter-screen for CSN deneddylation inhibitors: human MMP-2 inhibition; shares compounds with CSN inh; 540 compounds, 33% hits; AID 720655; inhibition, % at 16.6 µM; recombinant MMP-2, FRET substrate fluorescence, 60 min;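 active means corrected plate-normalized z-score of 5 or more, or -5 or less, or inhibition of 15% or more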;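 further: plate controls were DMSO wells with enzyme for no effect and buffer wells lacking MMP-2 for full effect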
Thrombin counter – blocks bovine thrombin in a CSN deneddylation counter-screen | shares compounds with CSN inh | bovine thrombin cleavage of Ub4-pepOG, fluorescence polarization | inhibition, % at 16.6 µM | 540 compounds, 49% hits;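 active means inhibition at or above a set limit, with a fluorescence interference ratio between 0.5 and a set maximum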
HNF4A confirm – change in binding of human HNF4 alpha to DNA, retest. shares compounds with HNF4A DNA FP. AID 1224897. 210 compounds, 99% hits. HNF4A-FITC DNA binding, fluorescence polarization, 1 h. activity change, % at 12.5 µM; call rule not given here
* hit, by the source's call; . = no result shown. In the library only some 1.5% were active in any assay of this set; here they are far more common.

SMILES	ZTA counter	CSN inh	EBNA-1 inh	A1 inh	HNF4A DNA FP	LANA-H2B inh	CSN5 deneddyl	MMP2 cntr CSN	Thrombin counter	others
Cc1ccc(N2C(=O)NC(=O)/C(=C\C=C\c3ccco3)C2=O)cc1	17.4	33.9	-7.7	3.2	9.0	-7.0	.	.	.
Cc1ccc(N2C(=O)NC(=O)/C(=C\C=C\c3ccco3)C2=O)cc1C	19.4	68.9*	-1.6	2.5	1.2	4.7	68.1*	5.9	12.2
CN(C)c1ccc(/C=C/C=C2/C(=O)NC(=O)N(c3ccccc3)C2=O)cc1	.	38.4*	.	.	10.8	.	72.0*	-12.9	11.8
CCN(CC)CCOC(=O)c1ccc(N=Cc2c(O)[nH]c(=O)[nH]c2=O)cc1	0.9	48.0*	-7.2	0.0	60.5*	-9.2	.	.	.	HNF4A confirm=99.0*
CN1C(=O)/C(=C\c2ccc(N3CCCCC3)o2)C(=O)NC1=S	-20.9	172.0	-23.1	-3.7	181.5	-1.3	.	.	.
CC1=CC(=O)OC2CC3OC4C[C@@H](C)C5OC6CC7O[C@]8(C)C/C=C\C9OC%10CC%11OC(CC(C)C%12OCCO%12)CC(O)[C@]%11(C)OC%10CC9OC8C[C@]7(C)O[C@]6(C)CCC5OC4C[C@]3(C)OC12 (stereo partly drawn)	.	-1.5	.	0.7	-1.4	-1.4	.	.	.
COCCCNC(=O)c1c(N)n(Cc2ccco2)c2nc3ccccc3nc12	-3.6	-3.7	-5.1	0.3	-1.3	3.7	.	.	.
CCCCC1C(=O)NC(=S)N(C)C1=O (stereo not drawn)	.	-2.7	.	.	0.0	.	.	.	.
O=C1NC(=O)N(Cc2ccccc2)C(=O)/C1=C\C=C\c1ccco1	5.3	80.6*	3.3	1.6	18.0	2.4	60.5*	2.4	27.2*
CN1C(=O)C2C[C@@]3(Br)c4ccccc4N(OOSc4ccccc4)[C@H]3N2C(=O)[C@@H]1Cc1ccccc1 (stereo partly drawn)	-3.6	0.9	9.5	2.2	3.0	-1.4	.	.	.
C[C@@H]1CC2C3CC=C4C[C@@H](O)CC[C@]4(C)C3CC[C@]2(C)[C@H]1O (stereo partly drawn)	.	-0.4	.	1.0	3.9	-4.8	.	.	.
Cc1cccc(N2C(=O)NC(=O)/C(=C\C=C\c3ccco3)C2=O)c1	10.4	50.5*	8.1	1.5	4.9	3.1	83.6*	8.0	9.1
C[C@H]1CC[C@@H]2[C@@H](C)[C@H]3[C@H](C[C@H]4[C@@H]5CC=C6C[C@@H](O[C@@H]7O[C@H](CO)[C@H](O)[C@H](O[C@@H]8O[C@H](CO)[C@@H](O)[C@H](O)[C@H]8O)[C@H]7O[C@@H]7O[C@@H](C)[C@H](O)[C@@H](O)[C@H]7O)CC[C@]6(C)[C@H]5CC[C@]34C)N2C1	-7.4	15.9	-2.8	0.2	43.9*	-5.0	.	.	.	HNF4A confirm=40.3*
O=C1NC(=O)N(c2ccccc2)C(=O)/C1=C/C=C/c1ccco1	28.1	41.9*	9.6	1.1	-1.1	3.7	58.0*	16.4*	13.6
Cc1cccc(N2CCN(Cc3ccc4c(c3)OCO4)CC2)c1C	-17.1	7.4	-19.4	0.1	1.1	2.9	.	.	.
CC[C@@H](C(N)=O)N1CCCC1=O	-6.7	.	-0.5	-0.3	.	0.1	.	.	.
CN(C)CCCN=Cc1c(O)n(CCc2ccccc2)c(=O)[nH]c1=O	0.4	28.3	1.2	0.4	43.0*	-4.2	.	.	.	HNF4A confirm=60.4*
